Results reported in ChEMBL document CHEMBL2176968, “Identification of less lipophilic riminophenazine derivatives for the treatment of drug-resistant tuberculosis” (J Med Chem, 2012).
Values after ≈ are worked out from the molar mass of the structure shown.

Assays:
[1] = Selectivity index, ratio of IC50 for african green monkey Vero cells to MIC for Mycobacterium tuberculosis H37Rv ATCC 27294; type: functional
[2] = tested on: Vero; assay: Cytotoxicity against african green monkey Vero cells after 48 hrs by MTT assay; type: cell-based; conditions: Chlorocebus sabaeus
Outline: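 Vero cells were exposed to compound. The IC50 was taken as the concentration inhibiting 50% of growth relative to an untreated control.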

[3] = tested on: Mycobacterium tuberculosis; assay: Antimycobacterial activity against Mycobacterium tuberculosis H37Rv ATCC 27294 after 7 days by microplate Alamar blue assay; type: functional; conditions: H37Rv ATCC 27294, 168 h
Outline: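 Run in 96-well plates against M. tuberculosis H37Rv using the Alamar Blue read-out. The MIC was taken as the lowest concentration giving >90% growth inhibition.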

For `Cc1ccc(Nc2cc3nc4ccccc4n(-c4ccc(C(F)(F)F)cc4)c-3c/c2=N\C2CCOCC2)cn1`, the “Selectivity Index” value [1] was 1098, the IC50 [2] was 35.1 µg/mL (≈ 66.3 µM) and the MIC [3] was 0.032 µg/mL (≈ 0.0604 µM).

In the case of `COC1CCC(/N=c2\cc3n(-c4ccc(C(F)(F)F)cc4)c4ccccc4nc-3cc2Nc2ccc(C)nc2)CC1` (centres undefined), the “Selectivity Index” value [1] is reported as 2089, the IC50 [2] is reported as 33.4 µg/mL (≈ 60 µM) and the MIC [3] is reported as 0.016 µg/mL (≈ 0.0287 µM).

With `COc1ncccc1Nc1cc2nc3ccccc3n(-c3ccc(Br)cc3)c-2c/c1=N\C(C)C` the “Selectivity Index” value [1] was 1306, the IC50 [2] was greater than 64 µg/mL and the MIC [3] was 0.049 µg/mL (≈ 0.0953 µM).

For `Cc1ncccc1Nc1cc2nc3ccccc3n(-c3ccc(Br)cc3)c-2c/c1=N\C(C)C`, the “Selectivity Index” value [1] was 635, the IC50 [2] was 39.4 µg/mL (≈ 79 µM) and the MIC [3] was 0.062 µg/mL (≈ 0.124 µM).

For `Cc1ccc(Nc2cc3nc4ccccc4n(-c4ccc(Br)cc4)c-3c/c2=N\C(C)C)cn1`, the “Selectivity Index” value [1] was 64, the IC50 [2] was 3.12 µg/mL (≈ 6.26 µM) and the MIC [3] was 0.049 µg/mL (≈ 0.0983 µM).

With `Cc1ccc(Nc2cc3nc4ccccc4n(-c4ccc(Br)cc4)c-3c/c2=N\C2CCOCC2)cn1` the “Selectivity Index” value [1] was 493, the IC50 [2] was 21.7 µg/mL (≈ 40.2 µM) and the MIC [3] was 0.044 µg/mL (≈ 0.0814 µM).

In the case of `COC1CCC(/N=c2\cc3n(-c4ccc(Br)cc4)c4ccccc4nc-3cc2Nc2ccc(C)nc2)CC1` (centres undefined), the “Selectivity Index” value [1] is reported as 409, the IC50 [2] is reported as 39.7 µg/mL (≈ 69.8 µM) and the MIC [3] is reported as 0.097 µg/mL (≈ 0.171 µM).

With `COc1ncccc1Nc1cc2nc3ccccc3n(-c3ccc(OC(F)(F)F)cc3)c-2c/c1=N\C(C)C` the “Selectivity Index” value [1] was 2286, the IC50 [2] was greater than 64 µg/mL and the MIC [3] was 0.028 µg/mL (≈ 0.0539 µM).

For `COc1ncccc1Nc1cc2nc3ccccc3n(-c3ccc(OC(F)(F)F)cc3)c-2c/c1=N\C1CCOCC1`, the “Selectivity Index” value [1] was 4000, the IC50 [2] was greater than 64 µg/mL and the MIC [3] was 0.016 µg/mL (≈ 0.0285 µM).

With `Cc1ncccc1Nc1cc2nc3ccccc3n(-c3ccc(Cl)cc3)c-2c/c1=N\C(C)C` the “Selectivity Index” value [1] was 1164, the IC50 [2] was greater than 64 µg/mL and the MIC [3] was 0.055 µg/mL (≈ 0.121 µM).

For `Cc1ncccc1Nc1cc2nc3ccccc3n(-c3ccc(Cl)cc3)c-2c/c1=N\C1CCOCC1`, the “Selectivity Index” value [1] was 163, the IC50 [2] was 27.4 µg/mL (≈ 55.3 µM) and the MIC [3] was 0.168 µg/mL (≈ 0.339 µM).

With `Cc1ccc(Nc2cc3nc4ccccc4n(-c4ccc(Cl)cc4)c-3c/c2=N\C(C)C)cn1` the “Selectivity Index” value [1] was 118, the IC50 [2] was 7.09 µg/mL (≈ 15.6 µM) and the MIC [3] was 0.06 µg/mL (≈ 0.132 µM).

With `Cc1ccc(Nc2cc3nc4ccccc4n(-c4ccc(Cl)cc4)c-3c/c2=N\C2CCOCC2)cn1` the “Selectivity Index” value [1] was 324, the IC50 [2] was 9.73 µg/mL (≈ 19.6 µM) and the MIC [3] was 0.03 µg/mL (≈ 0.0605 µM).

With `Clc1ccc(-n2c3c/c(=N\C4CCOCC4)c(Nc4cncc(Br)c4)cc-3nc3ccccc32)cc1` the “Selectivity Index” value [1] was 1778, the IC50 [2] was greater than 64 µg/mL and the MIC [3] was 0.036 µg/mL (≈ 0.0642 µM).

In the case of `COC1CCC(/N=c2\cc3n(-c4ccc(Cl)cc4)c4ccccc4nc-3cc2Nc2cncc(Br)c2)CC1` (centres undefined), the “Selectivity Index” value [1] is reported as 1231, the IC50 [2] is reported as greater than 64 µg/mL and the MIC [3] is reported as 0.052 µg/mL (≈ 0.0883 µM).

For `COc1ncccc1Nc1cc2nc3ccccc3n(-c3ccc(F)cc3)c-2c/c1=N\C1CCOCC1`, the “Selectivity Index” value [1] was 1641, the IC50 [2] was greater than 64 µg/mL and the MIC [3] was 0.039 µg/mL (≈ 0.0787 µM).

With `Cc1ncccc1Nc1cc2nc3ccccc3n(-c3ccc(F)cc3)c-2c/c1=N\C(C)C` the “Selectivity Index” value [1] was 449, the IC50 [2] was 14.4 µg/mL (≈ 32.8 µM) and the MIC [3] was 0.032 µg/mL (≈ 0.0731 µM).

In the case of `Cc1ccc(Nc2cc3nc4ccccc4n(-c4ccc(F)cc4)c-3c/c2=N\C(C)C)cn1`, the “Selectivity Index” value [1] is reported as 131, the IC50 [2] is reported as 7.88 µg/mL (≈ 18 µM) and the MIC [3] is reported as 0.06 µg/mL (≈ 0.137 µM).

For `Cc1ccc(Nc2cc3nc4ccccc4n(-c4ccc(F)cc4)c-3c/c2=N\C2CCOCC2)cn1`, the “Selectivity Index” value [1] was 112, the IC50 [2] was 14 µg/mL (≈ 29.3 µM) and the MIC [3] was 0.125 µg/mL (≈ 0.261 µM).

For `COC1CCC(/N=c2\cc3n(-c4ccc(F)cc4)c4ccccc4nc-3cc2Nc2ccc(C)nc2)CC1` (centres undefined), the “Selectivity Index” value [1] was 1067, the IC50 [2] was greater than 64 µg/mL and the MIC [3] was 0.06 µg/mL (≈ 0.118 µM).

With `Cc1ncccc1Nc1cc2nc3ccccc3n(-c3ccc(C(F)(F)F)cc3)c-2c/c1=N\C(C)C` the “Selectivity Index” value [1] was 4571, the IC50 [2] was greater than 64 µg/mL and the MIC [3] was 0.014 µg/mL (≈ 0.0287 µM).

For `COC1CCC(/N=c2\cc3n(-c4ccc(C(F)(F)F)cc4)c4ccccc4nc-3cc2Nc2cccnc2C)CC1` (centres undefined), the “Selectivity Index” value [1] was 5818, the IC50 [2] was greater than 64 µg/mL and the MIC [3] was 0.011 µg/mL (≈ 0.0197 µM).

In the case of `Cc1ccc(Nc2cc3nc4ccccc4n(-c4ccc(C(F)(F)F)cc4)c-3c/c2=N\C(C)C)cn1`, the “Selectivity Index” value [1] is reported as 1147, the IC50 [2] is reported as 34.4 µg/mL (≈ 70.6 µM) and the MIC [3] is reported as 0.03 µg/mL (≈ 0.0615 µM).
